From PubChem BioAssay
Jurkat viability: cytotoxicity toward Jurkat T cells, primary screen, cytotoxicity control, cell-based, Jurkat E6.1, 60K MLSMR library. Jurkat E6.1 viability, ATP luminescence, 48 h. inhibition, % at 4 µM. 56,000 compounds, 1.2% hits. AID 463, 2006;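 active means inhibition above the mean inhibition of all tested compounds plus 3 SD, cut at about 28% in these data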
HUVEC inhibit: inhibitors of HUVEC proliferation, primary screen, cell-based, 384-well. CellTiter-Glo luminescence, 72 h; hits give low values. viability, % at 10 µM (by protocol). 86,000 compounds, 1.1% hits. AID 648, 2007;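 active means viability at or below 30%; inactive means viability above 30%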
Fibroblast inh: antiproliferative effect on LL 47 fibroblasts – human, LL 47 cells, CellTiter-Glo luminescence, primary screen; LL 47 human lung fibroblast viability, ATP luminescence; hits give low values; viability, % at 10 µM; 85,000 compounds, 1.1% hits;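 active means viability at or below 50% in the single dose screen; inactive means viability above 50%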;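 further: compound exposure lasted 72 h before the ATP readout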
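Material: Human LL 47 lung fibroblast cells | Input: 1,150 cells/well | Buffer or medium: IMEM plus 15% FBS | Compound dosing: 0.1% DMSO in all compound wells | Times: Overnight cell rest, 72 h compound treatment at 37 °C | Signal: CellTiter-Glo luminescence measuring cellular ATP | Measure: % viability versus median cells-only luminescence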
H69AR inhibit: proliferation blockers of H69AR lung cancer cells, primary screen, cell-based, human, 86K library | H69AR lung tumor viability, ATP luminescence, 72 h; hits give low values | viability, % at 10 µM | 85,000 compounds, 6% hits | AID 598, 2007;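 active means viability at or below 40%; inactive means viability above 40%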;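 further: multidrug resistant small cell line overexpressing MRP-1 efflux transporter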
tolC growth inh: growth inhibitors of E. coli tolC mutant, primary screen, strain BW25113 ΔtolC::kan, 384-well; OD615; growth inhibition, % at 10 µM (by protocol); 65,000 compounds, 2.2% hits;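 active means growth inhibition at or above a cutoff equal to the mean over every tested compound plus 3 SD, cut at about 60% in these data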;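 further: growth measured after 20 h incubation at 37 °C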
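signal = optical density read at 615 nm | test system = E. coli ΔtolC::kan strain BW25113 | timing = 20 h compound exposure of bacteria at 37 °C | buffer or medium = LB medium plus 50 µg/mL kanamycin | compound dosing = 10 µM final, single dose | evaluation = % inhibition of E. coli growth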
E coli WT exp: growth inhibitors of wild-type E. coli, primary screen, strain BW25113, expanded library, OD600; growth inhibition, % at 100 µM; 98,000 compounds, 0.15% hits; OD600 absorbance; AID 710, 2007;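 active means growth inhibition above about 50% at one test dose, limit read from the data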;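 further: growth measured after 20 h incubation at 37 °C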
A number is an active result; n = inactive; x = no result shown. An excerpt weighted towards active compounds, which were near 6.4% of everything screened.

SMILES | Jurkat viability | HUVEC inhibit | Fibroblast inh | H69AR inhibit | tolC growth inh | E coli WT exp
CCNc1nc(NC(C)C)nc(N(C#N)Cc2ccccc2)n1 | n | n | n | n | 67 | n
COc1ccc(/C=N/NC(=O)c2sccc2OCc2ccc(F)cc2)cc1OC | x | x | x | x | x | n
Cc1ccc(N2CCN(C(=O)c3ccccc3)CC2)c(C)c1 | n | n | n | n | n | n
Cc1[nH]n2c(=O)c3c(nc2c1-c1ccc(Cl)cc1)CCC3 | x | n | n | 26 | 100 | n
O=C(CSc1ncc(-c2ccc(F)cc2)n1Cc1ccco1)Nc1ccc2c(c1)OCO2 | n | n | n | 25 | 70 | n
COc1ccccc1NC(=O)CSc1nnc(COc2ccc(Cl)cc2)n1Cc1ccco1 | n | n | n | n | n | n
Cc1cccc2cc(C(c3nnnn3CC3CCCO3)N3CCc4ccccc4C3)c(=O)[nH]c12 (stereo not drawn) | n | n | n | n | 69 | n
O=C(CCC1N=C2c3ccccc3N=C(SCc3ccc(Cl)cc3)N2C1=O)NCc1ccco1 (stereo not drawn) | n | n | n | n | n | n
Cc1cccc(C)c1NC(=O)C1C2C=CC(C2)C1C(=O)NCc1ccccn1 (stereo not drawn) | x | n | n | n | x | n
CCOC(=O)N1CCC(n2c(SCC(=O)N3CCC(C)CC3)nc3ccccc3c2=O)CC1 | x | n | n | 30.3 | x | n
COc1cccc(-c2nn(-c3ccccc3)cc2C(=O)Nc2nccs2)c1 | n | n | n | 36 | n | n
CCCn1c(SCC(=O)Nc2nnc(CC)s2)nc2c1c(=O)n(C)c(=O)n2C | n | n | n | n | n | x
CCCCC(=O)Nc1ccc(Cl)cn1 | n | n | n | n | n | n
Cc1cc(C)nc(N(C#N)Cc2ccccc2)n1 | n | n | n | n | n | n
COc1ccc2c(c1)c(=O)oc1cc(OCC(=O)N3CCc4ccccc4C3)ccc12 | x | n | n | 29 | x | n
O=C(Nc1ccc(N2CCN(C(=O)c3ccco3)CC2)cc1)c1ccccc1F | n | n | n | n | n | n
CCCCCCn1c(SCC(=O)c2c(N)n(C)c(=O)n(C)c2=O)nc2ccccc21 | x | n | 40 | 24 | x | n
CN(CC(=O)Nc1cccc2ccccc12)c1ccc(S(=O)(=O)N2CCOCC2)cn1 | x | n | n | n | x | n
CCOc1ccc(-n2c(N)c(C(=O)NCc3ccco3)c3nc4ccccc4nc32)cc1 | x | n | n | 11.4 | x | n
COCCCNC(=O)c1c(N)n(-c2ccc3c(c2)OCO3)c2nc3ccccc3nc12 | n | n | n | 27.6 | n | n
CCC(C(=O)N1CCN(c2cccc(Cl)c2)CC1)c1ccccc1 (stereo not drawn) | n | n | n | n | 100 | n
O=C(NCc1ccccc1)c1c[nH]c2cc3c(cc2c1=O)OCCO3 | x | n | n | n | x | x
Cn1c(Cn2c(=O)sc3ccccc32)nnc1SCC(=O)NCCc1ccccc1 | n | n | n | n | n | n
CCN1CCN(CC(=O)Nc2sc3c(c2C#N)CCC(C)C3)CC1 (stereo not drawn) | n | n | n | 32 | n | n
COc1ccc(OC)c(-c2cc(C(=O)Nc3cccc(Cl)c3)no2)c1 | n | n | n | 33.9 | n | n
SMILES | Jurkat viability | HUVEC inhibit | Fibroblast inh | H69AR inhibit | tolC growth inh | E coli WT exp
COc1ccc(N(C)C2=NS(=O)(=O)c3ccccc32)cc1 | x | n | n | 17 | x | n
COc1ccccc1Cc1nc(-c2ccc(Br)o2)no1 | n | n | n | n | 60.9 | n
CCc1nnc(NC(=O)CSc2nnc(-c3ccccc3O)n2-c2ccc(C)cc2C)s1 | 80 | n | n | x | n | n
O=C(Nc1ncc(Br)s1)C(Cc1ccccc1)n1cccc1 (stereo not drawn) | n | n | n | n | 96 | n
Cc1cccc2sc(NC(=O)CN(C)S(=O)(=O)c3cccs3)nc12 | x | n | n | n | n | n
O=C(Nc1cc(N2CCOCC2)ncn1)NC1(C(F)(F)F)Oc2ccccc2O1 | x | n | n | 27 | x | x
O=C(NNC(=O)c1ccccc1Br)c1ccc(SCC2CCCO2)c([N+](=O)[O-])c1 (stereo not drawn) | x | n | n | n | x | n
Cc1cc(C)n(-c2nc(NC(C)C)nc(NC(C)C)n2)n1 | n | x | x | x | 88 | n
CCN(CC)c1ccc(NC(=O)c2cc(OC)cc(OC)c2)c(C)c1 | 94 | n | n | 25 | n | n
COc1cccc(/C=N/n2c(N)c(S(=O)(=O)c3cccs3)c3nc4ccccc4nc32)c1 | x | x | x | x | x | n
Cc1cccc(S(=O)(=O)c2c(N)n(/N=C/c3cccnc3)c3nc4ccccc4nc23)c1 | n | n | n | 33 | n | n
COc1ccccc1N1CCN(c2cc(C)nc3nc(C)nn23)CC1 | n | n | n | 40 | n | n
CCOC(=O)c1oc2ccccc2c1NC(=O)c1ccc(Cl)s1 | x | n | n | n | x | n
Cc1ccccc1CNC(=O)c1ccccc1 | x | n | n | n | x | n
CC1CC(C)CN(c2cc(=O)n(Cc3ccc(F)cc3)c(=O)[nH]2)C1 (stereo not drawn) | x | n | n | n | x | n
COc1ccc2c(c1)CCc1c(C(=O)N3CC4(C)CC3CC(C)(C)C4)noc1-2 (stereo not drawn) | n | n | n | 35.4 | n | n
Cc1cc(SCC#N)n2nc(C)c(-c3ccccc3)c2n1 | n | n | n | 26.1 | 61.4 | n
CC(C)N(Cc1nc(-c2ccccc2)no1)C(=O)c1ccc(Cl)cc1 | n | n | n | n | 68.2 | n
O=C(c1ccc(COc2ccccc2Cl)o1)N1CCCC1 | x | n | n | n | x | n
O=C(CCSc1ccc(Cl)cc1)NC12CC3CC(CC(C3)C1)C2 | x | x | x | x | x | n
O=C1CC(c2ccco2)CC2=C1C1c3ccccc3C(=O)N1c1ccccc1N2 (stereo not drawn) | n | n | n | n | 88.8 | n
CCCCCC(=O)N1CCCC(c2nc(-c3ccc(OC)cc3)no2)C1 (stereo not drawn) | x | n | n | n | x | n
Cc1ccc(S(=O)(=O)N2CCN=C2c2ccccc2)cc1C | x | n | n | n | x | x
COCCNc1nc2c(c(=O)n(C)c(=O)n2C)n1Cc1cccc(C)c1 | 28.0 | n | n | n | n | n
Cc1ccc(-n2nnnc2Sc2nc([N+](=O)[O-])nn2C)cc1C | x | x | x | x | x | n
Cc1cccc(N2CCN(C(=O)Cn3sc4nc(C)cc(C)c4c3=O)CC2C)c1 (stereo not drawn) | n | n | 23 | 0.0 | n | n
O=C(Nc1ccccc1)c1nnn(Cc2ccccc2)c1NC(=O)C(F)(F)F | x | n | n | n | x | n
CCOC(=O)Cc1csc(NC(=O)NC2(C(F)(F)F)Oc3ccccc3O2)n1 | x | n | n | 17 | x | n
COc1ccc(-n2c(COc3ccccc3)nnc2SCc2ccc(C#N)cc2)cc1 | n | n | n | n | 63 | n
COc1ccccc1/C=C/C(=O)NCC(=O)N/N=C/c1cc(Br)ccc1OC | x | n | n | 19 | x | n
